In ChEMBL document CHEMBL1135500, “Highly antibacterial active aminoacyl penicillin conjugates with acylated bis-catecholate siderophores based on secondary diamino acids and related compounds” (2002):
≈ marks a conversion by molar mass, not a printed value.

Key:
Format in all cases: functional
Pseudomonas aeruginosa [1] = experiment: Siderophore activity determined using growth promoting assay in K799/WT strain of Pseudomonas aeruginosa under iron limited conditions
How it was run: (§1)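 Growth promotion under iron limitation. Overnight Nutrient Agar cultures suspended in medium VA to 1 McFarland, then 1.5 mL mixed into 99 mL Al2O3-treated Hall-Ratledge agar (pH 6.8) with trace elements and EDDHA. 5 µL of 2 mM compound applied on 6 mm paper disks. Growth zone around disks measured after 18-20 h at 37 °C.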

Pseudomonas aeruginosa [2] = experiment: Siderophore activity determined using growth promoting assay in ATCC 27853 strain of Pseudomonas aeruginosa under iron limited conditions; how it was run: as §1
Pseudomonas aeruginosa [3] = experiment: Siderophore activity determined using growth promoting assay in ATCC 9027 strain of Pseudomonas aeruginosa under iron limited conditions; how it was run: as §1
Pseudomonas aeruginosa [4] = experiment: Siderophore activity determined using growth promoting assay in SG137 strain of Pseudomonas aeruginosa under iron limited conditions; how it was run: as §1
Escherichia coli [5] = experiment: Siderophore activity determined using growth promoting assay in ATCC 25922 strain of Escherichia coli under iron limited conditions; how it was run: as §1
Pseudomonas aeruginosa [6] = experiment: (§2) Siderophore activity determined using growth promoting assay in NCTC-10662 strain of Pseudomonas aeruginosa under iron limited conditions; parameters: unit not given beside the values; how it was run: as §1
Staphylococcus aureus = experiment: In vitro antibacterial activity against SG 511 strain of Staphylococcus aureus
How it was run: (§3)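 MIC by microbroth dilution in Mueller-Hinton broth following NCCLS guidelines.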

Klebsiella pneumoniae = experiment: In vitro antibacterial activity against ATCC 100331 strain of Klebsiella pneumoniae; how it was run: as §3
Escherichia coli [7] = experiment: Influence of siderophore receptor on antibacterial activity in Escherichia coli (H873) using agar diffusion assay
How it was run: (§4)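 Agar diffusion in Nutrient Agar with E. coli K-12 mutants altered in catecholate siderophore receptors Cir, Fiu and FepA. 50 µL of a 0.2 mM compound solution filled into 9 mm agar wells, with clavulanic acid 10 µg/mL added to block the penicillinase selection marker. Inhibition zone diameters (mm) read after overnight incubation at 37 °C.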

Escherichia coli [8] = experiment: Influence of siderophore receptor on antibacterial activity in Escherichia coli (H1877) using agar diffusion assay; how it was run: as §4
Pseudomonas aeruginosa [9] = experiment: In vitro antibacterial activity against SG 137 strain of Pseudomonas aeruginosa; how it was run: as §3
Escherichia coli [10] = experiment: Influence of siderophore receptor on antibacterial activity in Escherichia coli (H1443) using agar diffusion assay; how it was run: as §4
Escherichia coli [11] = experiment: In vitro antibacterial activity against ATCC 25922 strain of Escherichia coli; how it was run: as §3
Escherichia coli [12] = experiment: Influence of siderophore receptor on antibacterial activity in Escherichia coli (1875) using agar diffusion assay; how it was run: as §4
[13] = tested on: Stenotrophomonas maltophilia; experiment: In vitro antibacterial activity against GN 12873 strain of Stenotrophomonas maltophilia; how it was run: as §3
Serratia marcescens = experiment: In vitro antibacterial activity against SG 621 strain of Serratia marcescens; how it was run: as §3
Escherichia coli [14] = experiment: Influence of siderophore receptor on antibacterial activity in Escherichia coli (H1876) using agar diffusion assay; how it was run: as §4
Pseudomonas aeruginosa [15] = experiment: In vitro antibacterial activity against ATCC 27853 strain of Pseudomonas aeruginosa; how it was run: as §3
Pseudomonas aeruginosa [16] = experiment: as §2; how it was run: as §1

COC(=O)Oc1cc(Cl)c(Cl)c(C(=O)N(C)CCCN(CC(=O)O)C(=O)c2c(Cl)c(Cl)cc(OC(=O)OC)c2OC(=O)OC)c1OC(=O)OC
Activity (Pseudomonas aeruginosa [1]): 25 | Activity (Pseudomonas aeruginosa [2]): 25 | Activity (Pseudomonas aeruginosa [3]): 25 | Activity (Pseudomonas aeruginosa [4]): 30 | Activity (Escherichia coli [5]): 30 | Activity (Pseudomonas aeruginosa [6]): 30

COC(=O)Oc1cccc(C(=O)N(CCCn2c(=O)oc3c(OC(=O)OC)cccc3c2=O)C(C)C(=O)NC(C(=O)NC2C(=O)N3C2SC(C)(C)C3C(=O)O)c2ccccc2)c1OC(=O)OC (configuration not stated)
MIC (Staphylococcus aureus): 1.56 µg/mL (≈ 1.64 µM) | MIC (Klebsiella pneumoniae): < 0.05 µg/mL | Zone of inhibition (Escherichia coli [7]): 25 mm | Zone of inhibition (Escherichia coli [8]): 22.5 mm | MIC (Pseudomonas aeruginosa [9]): 0.1 µg/mL (≈ 0.105 µM) | Zone of inhibition (Escherichia coli [10]): 24.5 mm | MIC (Escherichia coli [11]): 0.4 µg/mL (≈ 0.421 µM) | Zone of inhibition (Escherichia coli [12]): 22 mm | MIC [13]: 0.4 µg/mL (≈ 0.421 µM) | MIC (Serratia marcescens): 0.2 µg/mL (≈ 0.211 µM) | Zone of inhibition (Escherichia coli [14]): 11.5 mm | MIC (Pseudomonas aeruginosa [15]): 3.12 µg/mL (≈ 3.28 µM)

COC(=O)Oc1cc(Cl)cc(C(=O)N(C)CCCN(CC(=O)O)C(=O)c2cc(Cl)cc(OC(=O)OC)c2OC(=O)OC)c1OC(=O)OC
Activity (Pseudomonas aeruginosa [1]): 25 | Activity (Pseudomonas aeruginosa [2]): 25 | Activity (Pseudomonas aeruginosa [3]): 24 | Activity (Pseudomonas aeruginosa [4]): 26 | Activity (Escherichia coli [5]): 30 | Activity (Pseudomonas aeruginosa [6]): 25

CC(=O)Oc1cccc(C(=O)N(C)CCCN(CC(=O)O)C(=O)c2cccc(OC(C)=O)c2OC(C)=O)c1OC(C)=O
Activity (Pseudomonas aeruginosa [1]): 22 | Activity (Pseudomonas aeruginosa [2]): 19 | Activity (Pseudomonas aeruginosa [3]): 18 | Activity (Pseudomonas aeruginosa [4]): 15 | Activity (Escherichia coli [5]): 20 | Activity (Pseudomonas aeruginosa [6]): 23

CC(=O)Oc1ccc(C(=O)NCCCCN(CC(=O)O)C(=O)c2ccc(OC(C)=O)c(OC(C)=O)c2)cc1OC(C)=O
Activity (Pseudomonas aeruginosa [1]): 20 | Activity (Pseudomonas aeruginosa [2]): 25 | Activity (Pseudomonas aeruginosa [3]): 19 | Activity (Pseudomonas aeruginosa [4]): 10 | Activity (Escherichia coli [5]): 21 | Activity (Pseudomonas aeruginosa [6]): 14

COC(=O)Oc1cc(Br)cc(C(=O)N(C)CCCN(CC(=O)O)C(=O)c2cc(Br)cc(OC(=O)OC)c2OC(=O)OC)c1OC(=O)OC
Activity (Pseudomonas aeruginosa [1]): 27 | Activity (Pseudomonas aeruginosa [2]): 22 | Activity (Pseudomonas aeruginosa [3]): 20 | Activity (Pseudomonas aeruginosa [4]): 25 | Activity (Escherichia coli [5]): 32 | Activity (Pseudomonas aeruginosa [6]): 27

CC(=O)Oc1cccc(C(=O)NCCCCN(Cc2ccccc2OCC(=O)O)C(=O)c2cccc(OC(C)=O)c2OC(C)=O)c1OC(C)=O
Activity (Pseudomonas aeruginosa [1]): 25 | Activity (Pseudomonas aeruginosa [2]): 18 | Activity (Pseudomonas aeruginosa [3]): 26 | Activity (Escherichia coli [5]): 26 | Activity (Pseudomonas aeruginosa [6]): 27

COC(=O)Oc1cccc2c(=O)n(CCC(=O)Nc3cc(NC(=O)CCn4c(=O)oc5c(OC(=O)OC)cccc5c4=O)cc(C(=O)O)c3)c(=O)oc12
Activity (Pseudomonas aeruginosa [2]): 18 | Activity (Pseudomonas aeruginosa [3]): 20 | Activity (Pseudomonas aeruginosa [4]): 23 | Activity (Escherichia coli [5]): 20 | Activity (Pseudomonas aeruginosa [6]): 20

CC(=O)Oc1cccc(C(=O)NCCCCCN(CC(=O)O)C(=O)c2cccc(OC(C)=O)c2OC(C)=O)c1OC(C)=O
Activity (Pseudomonas aeruginosa [1]): 25 | Activity (Pseudomonas aeruginosa [2]): 30 | Activity (Pseudomonas aeruginosa [3]): 20 | Activity (Pseudomonas aeruginosa [4]): 28 | Activity (Escherichia coli [5]): 27 | Activity (Pseudomonas aeruginosa [6]): 30

CC(=O)Oc1cccc(C(=O)NCCCCN(Cc2ccc(OCC(=O)O)cc2)C(=O)c2cccc(OC(C)=O)c2OC(C)=O)c1OC(C)=O
Activity (Pseudomonas aeruginosa [1]): 12 | Activity (Pseudomonas aeruginosa [2]): 22 | Activity (Pseudomonas aeruginosa [3]): 25 | Activity (Pseudomonas aeruginosa [4]): 19 | Activity (Escherichia coli [5]): 27 | Activity (Pseudomonas aeruginosa [6]): 23

CC(=O)N(O)CCCCCNC(=O)CCC(=O)N(O)CCCCCNC(=O)CCC(=O)N(O)CCCCCN [DEFEROXAMINE]
Activity (Pseudomonas aeruginosa [1]): 36 | Activity (Pseudomonas aeruginosa [2]): 35 | Activity (Pseudomonas aeruginosa [3]): 35 | Activity (Pseudomonas aeruginosa [4]): 30 | Activity (Escherichia coli [5]): 38 | Activity (Pseudomonas aeruginosa [6]): 30

COC(=O)Oc1cccc2c(=O)n(-c3cc(C(=O)O)cc(-n4c(=O)oc5c(OC(=O)OC)cccc5c4=O)c3)c(=O)oc12
Activity (Pseudomonas aeruginosa [2]): 15 | Activity (Pseudomonas aeruginosa [3]): 20 | Activity (Pseudomonas aeruginosa [4]): 25 | Activity (Escherichia coli [5]): 20 | Activity (Pseudomonas aeruginosa [6]): 18

COC(=O)Oc1cccc(C(=O)N(C)CCCN(CC(=O)O)C(=O)c2cccc(OC(=O)OC)c2OC(=O)OC)c1OC(=O)OC
Activity (Pseudomonas aeruginosa [1]): 25 | Activity (Pseudomonas aeruginosa [2]): 15 | Activity (Pseudomonas aeruginosa [3]): 13 | Activity (Pseudomonas aeruginosa [4]): 9 | Activity (Escherichia coli [5]): 20 | Activity (Pseudomonas aeruginosa [6]): 18

CC(=O)Oc1cccc(C(=O)Nc2cc(NC(=O)c3cccc(OC(C)=O)c3OC(C)=O)cc(C(=O)O)c2)c1OC(C)=O
Activity (Pseudomonas aeruginosa [2]): 0 | Activity (Pseudomonas aeruginosa [3]): 10 | Activity (Pseudomonas aeruginosa [4]): 20 | Activity (Escherichia coli [5]): 27 | Activity (Pseudomonas aeruginosa [6]): 17

CC(=O)Oc1cccc(C(=O)NCCCCN(CC(=O)O)C(=O)c2cccc(OC(C)=O)c2OC(C)=O)c1OC(C)=O
Activity (Pseudomonas aeruginosa [1]): 25 | Activity (Pseudomonas aeruginosa [2]): 20 | Activity (Pseudomonas aeruginosa [3]): 20 | Activity (Pseudomonas aeruginosa [16]): 25 | Activity (Pseudomonas aeruginosa [4]): 26 | Activity (Escherichia coli [5]): 28
